Active and inactive are the calls of the source. The calls are words filed in the database; no cut-off is given here. Residues, ends and D or L forms follow the SMILES beside them.
What was measured:
Drosophila [1] = experiment: Protection of neurodegeneration in Drosophila Huntington's disease model assessed as induction autophagy at 1.25 mM; format: functional, organism-based
How it was run: (§1)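 Progeny reared on instant food with drug (from 0.5 M DMSO stock) or DMSO, at 25°C, 70% humidity, 12 h light/dark. Photoreceptors scored by pseudopupil technique 2 days after eclosion; paired t-test on experiment averages.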

SK-N-SH [2] = experiment: Induction of autophagy in human SK-N-SH cells expressing EGFP-HDQ74 assessed as inhibition of Bay K8644-induced EGFP-HDQ74 aggregation at 1 uM after 48 hrs; format: functional, cell-based
How it was run: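 SK-N-SH cells transfected with EGFP-HDQ74 (LipofectAMINE PLUS, 4 h), then exposed alongside 1 μM (±)-Bay K8644. Proportion of EGFP-positive cells with aggregates scored at 48 h post-transfection by a blinded observer.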

Mus musculus = species: Mus musculus; experiment: Induction of autophagy in Atg deficient mouse […] expressing EGFP-HDQ74 at 1 uM after 48 hrs; format: functional
Danio rerio [3] = species: Danio rerio; experiment: Protection of neurodegeneration in zebrafish Huntington's disease model expressing EGFP-tagged huntingtin exon with EGFP-HDQ71 in rod photoreceptor assessed as induction of rhodopsin expression at 3 uM; format: functional, organism-based
How it was run: (§2)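 Zebrafish larvae dark-reared 3–9 d.p.f. with drug in E3, refreshed daily, then lysed in RIPA/DTT. Western blot with anti-rhodopsin (Zpr3, 1:1000), anti-Zpr1 and anti-EGFP antibodies; ECL detection.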

Danio rerio [4] = species: Danio rerio; experiment: Protection of neurodegeneration in zebrafish Huntington's disease model expressing EGFP-tagged huntingtin exon with EGFP-HDQ71 in rod photoreceptor assessed as decrease in […] aggregation at 3 uM
Danio rerio [5] = species: Danio rerio; experiment: Protection of neurodegeneration in zebrafish Huntington's disease model expressing EGFP-tagged huntingtin exon with EGFP-HDQ71 in rod photoreceptor assessed as decrease in […] aggregation at 3 uM; format: functional, organism-based
How it was run: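 Transgenic zebrafish larvae raised in PTU to 3 d.p.f., then dark-reared 3–9 d.p.f. with drug in E3 medium (pH 7.2), refreshed daily. Fixed fish were cryosectioned at 12 μm and aggregates counted over 96 μm of the central eye. Means from 10 fish per group; ANOVA with Dunnett's test.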

SK-N-MC [6] = experiment: Induction of autophagy in Atg positive human SK-N-MC cells expressing EGFP-HDQ74 at 1 uM after 48 hrs; format: functional, cell-based
SK-N-SH [7] = experiment: Induction of autophagy in human SK-N-SH cells expressing EGFP-HDQ74/m-calpain assessed as inhibition of EGFP-HDQ74 aggregation at 1 uM after 48 hrs; format: functional, cell-based
Danio rerio [8] = species: Danio rerio; experiment: Protection of neurodegeneration in zebrafish Huntington's disease model expressing EGFP-tagged huntingtin exon with EGFP-HDQ71 in rod photoreceptor assessed as loss of rhodopsin expression at 3 uM
SK-N-SH (Homo sapiens) [9] = experiment: Induction of autophagy in human SK-N-SH cells expressing EGFP-HDQ74 assessed as reduction in EGFP-HDQ74 aggregation at 1 uM after 48 hrs by densitometric analysis
Drosophila [10] = experiment: Protection of neurodegeneration in Drosophila Huntington's disease model assessed as induction autophagy at 2.5 mM; format: functional, organism-based; how it was run: as §1
SK-N-SH (Homo sapiens) [11] = experiment: Induction of autophagy in human SK-N-SH cells assessed as increase in LC3-2 level at 0.33 uM after 24 hrs by immunoblotting analysis
HeLa = experiment: Induction of autophagy in human HeLa cells expressing EGFP-LC3 assessed as increase in LC3-2 level at 50 uM in presence of 400 nM bafilomycin A1; format: functional, cell-based
COS-7 [12] = experiment: Induction of autophagy in african green monkey COS7 cells assessed as increase in LC3-2 vesicle at 50 uM after 24 hrs by immunofluorescence assay; format: functional, cell-based; settings: Chlorocebus aethiops
How it was run: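 Fixed COS-7 cells, after 24 h exposure, immunostained for LC3 with an anti-LC3 primary and Alexa-conjugated secondary; confocal imaging of LC3-positive vesicles.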

COS-7 [13] = experiment: Induction of autophagy in african green monkey COS7 cells expressing EGFP-LC3 assessed as increase in EGFP-LC3 vesicle at 0.2 uM after 2 hrs; format: functional, cell-based; settings: Chlorocebus aethiops
How it was run: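 COS-7 transfected 4 h with EGFP-LC3, then exposed 2 h together with 2.5 μM thapsigargin. Each EGFP-positive cell was scored positive if it had >5 EGFP-LC3 vesicles. Blinded fluorescence microscopy; triplicate, at least twice.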

COS-7 [14] = experiment: Induction of autophagy in african green monkey COS7 cells expressing EGFP-HDQ74/rheb assessed as reduction in EGFP-HDQ74 aggregation at 0.2 uM after 2 hrs; format: functional, cell-based; settings: Chlorocebus aethiops
PC-12 [15] = experiment: Induction of autophagy in rat stable inducible PC12 cells expressing A53T alpha-synuclein assessed as inhibition of PACAP-retarded A53T alpha-synuclein clearance at 500 uM after 24 hrs by densitometric analysis; format: functional, cell-based
How it was run: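 Inducible PC12 A53T α-synuclein line (doxycycline 1 μg/ml 48 h, then 24 h off-induction) treated 24 h with 100 nM PACAP with or without compound. Clearance measured by anti-HA immunoblot, densitometry relative to actin.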

Danio rerio [16] = species: Danio rerio; experiment: Protection of neurodegeneration in zebrafish Huntington's disease model expressing EGFP-tagged huntingtin exon with EGFP-HDQ71 in rod photoreceptor assessed as decrease in […] aggregation at 100 uM; format: functional, organism-based
How it was run: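 Transgenic zebrafish embryos kept in 0.1 mM PTU from 1 to 3 d.p.f. and screened by EGFP, then dark-reared 3–9 d.p.f. in compound in E3 medium (pH 7.2), refreshed daily. Fixed in 4% PFA, cryosectioned at 12 μm; aggregates counted over 96 μm of central eye. Mean of 10 fish; ANOVA with Dunnett test.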

PC-12 [17] = experiment: Induction of autophagy in rat stable inducible PC12 cells assessed as increase in LC3-2 level at 500 uM after 24 hrs by immunoblotting analysis; format: functional, cell-based
How it was run: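 Stable inducible PC12 cells exposed 24 h; endogenous LC3-II measured by anti-LC3 immunoblotting, with densitometry relative to actin.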

SK-N-SH [18] = experiment: Induction of autophagy in human SK-N-SH cells expressing EGFP-HDQ74 assessed as reduction in EGFP-HDQ74 aggregation at 500 uM after 48 hrs by densitometric analysis; format: functional, cell-based
PC-12 [19] = experiment: Induction of autophagy in rat stable inducible PC12 cells expressing A53T alpha-synuclein assessed as A53T alpha-synuclein clearance at 500 uM after 24 hrs by densitometric analysis; format: functional, cell-based
How it was run: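 Inducible PC12 A53T α-synuclein (HA) cells induced with 1 μg/ml doxycycline for 48 h. Doxycycline then removed for 24 h with compound or DMSO. Remaining protein measured by anti-HA immunoblot, densitometry relative to actin.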

Danio rerio [20] = species: Danio rerio; experiment: Protection of neurodegeneration in zebrafish Huntington's disease model expressing EGFP-tagged huntingtin exon with EGFP-HDQ71 in rod photoreceptor assessed as induction of rhodopsin expression at 100 uM; format: functional, organism-based
How it was run: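 Zebrafish larvae dosed 3–9 d.p.f. in E3 medium (daily refresh, dark-reared), lysed in 80% RIPA/100 mM DTT with protease inhibitor for 1 h on ice. Proteins run on 10% SDS-PAGE and blotted with anti-rhodopsin (Zpr3, 1:1000), anti-Zpr1 and anti-EGFP; ECL detection.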

COS-7 [21] = experiment: Induction of autophagy in african green monkey COS7 cells expressing EGFP-HDQ74/m-calpain assessed as decrease in EGFP-HDQ74 aggregation at 500 uM after 48 hrs; format: functional, cell-based; settings: Chlorocebus aethiops
SK-N-SH [22] = experiment: Induction of autophagy in human SK-N-SH cells assessed as inhibition of Bay K8644-induced calpain activation; format: functional, cell-based
How it was run: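 SK-N-SH cells pretreated 15 min, then given 1 μM (±)-Bay K8644 for 4 h. The active calpain small subunit was detected by immunoblot.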

Danio rerio [23] = species: Danio rerio; experiment: Protection of neurodegeneration in zebrafish Huntington's disease model expressing EGFP-tagged huntingtin exon with EGFP-HDQ71 in rod photoreceptor assessed as induction of rhodopsin expression at 1 uM; format: functional, organism-based; how it was run: as §2
COS-7 [24] = experiment: Induction of autophagy in african green monkey COS7 cells expressing PLC-epsilon assessed as calpain activation at 2.5 uM after 30 mins by immunoblotting analysis; format: functional, cell-based; settings: Chlorocebus aethiops
How it was run: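 Calpain activation in COS-7 after 30 min exposure, alongside 2.5 μM thapsigargin where applied; immunoblot of the active calpain small subunit.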

SK-N-MC [25] = experiment: Cytotoxicity against human SK-N-MC cells expressing EGFP-HDQ74 at 1 uM after 48 hrs; format: cell-based
COS-7 [26] = experiment: Induction of autophagy in african green monkey COS7 cells expressing EGFP-LC3 assessed as increase in EGFP-LC3 vesicle at 50 uM after 24 hrs; format: functional, cell-based; settings: Chlorocebus aethiops
PC-12 [27] = experiment: Induction of autophagy in undifferentiated rat stable inducible PC12 cells expressing A53T alpha-synuclein assessed as A53T alpha-synuclein clearance at 10 uM after 96 hrs by calpain activation assay; format: functional, cell-based
PC-12 [28] = experiment: Induction of autophagy in differentiated rat stable inducible PC12 cells expressing A53T alpha-synuclein assessed as A53T alpha-synuclein clearance at 10 uM after 96 hrs by calpain activation assay; format: functional, cell-based
COS-7 [29] = experiment: Induction of autophagy in african green monkey COS7 cells assessed as increase in autophagosome at 50 uM after 24 hrs by electron microscopy; format: functional, cell-based; settings: Chlorocebus aethiops
How it was run: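 COS-7 cells exposed 24 h, fixed, and examined by electron microscopy. Early and late autophagosome-like structures were counted per 50 cell profiles. Student's t-test; error bars are standard error of the mean.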

COS-7 [30] = experiment: Induction of autophagy in african green monkey COS7 cells expressing EGFP-HDQ74 assessed as inhibition of PLC-epsilon overexpression-induced EGFP-HDQ74 aggregation at 50 uM after 48 hrs; format: functional, cell-based; settings: Chlorocebus aethiops
PC-12 [31] = experiment: Induction of autophagy in undifferentiated rat stable inducible PC12 cells expressing EGFP-HDQ74 assessed as EGFP-HDQ74 clearance at 10 uM after 96 hrs by calpain activation assay; format: functional, cell-based
PC-12 [32] = experiment: Induction of autophagy in differentiated rat stable inducible PC12 cells expressing EGFP-HDQ74 assessed as EGFP-HDQ74 clearance at 10 uM after 96 hrs by calpain activation assay; format: functional, cell-based
COS-7 [33] = experiment: Induction of autophagy in african green monkey COS7 cells expressing EGFP-HDQ74/rheb assessed as reduction in EGFP-HDQ74 aggregation at 50 uM after 48 hrs; format: functional, cell-based; settings: Chlorocebus aethiops

COc1ccc(CCN(C)CCCC(C#N)(c2ccc(OC)c(OC)c2)C(C)C)cc1OC (stereo not given)
Activity (Drosophila [1]): Active
Activity (SK-N-SH [2]): Active
Activity (Mus musculus): inactive
Activity (Danio rerio [3]): Active
Activity (Danio rerio [4]): Active
Activity (Danio rerio [5]): Active
Activity (SK-N-MC [6]): Active
Activity (SK-N-SH [7]): inactive
Activity (Danio rerio [8]): inactive
Activity (SK-N-SH (Homo sapiens) [9]): Active
Activity (Drosophila [10]): Active
Activity (SK-N-SH (Homo sapiens) [11]): Active

CSCC[C@@H](C=O)NC(=O)[C@H](CC(C)C)NC(=O)[C@H](CC(C)C)NC(C)=O (Ac-Leu-Leu-Met-aldehyde)
Activity (HeLa): Active
Activity (COS-7 [12]): Active

CO[C@H]1C[C@@H]2CC[C@@H](C)[C@@](O)(O2)C(=O)C(=O)N2CCCC[C@H]2C(=O)O[C@H]([C@H](C)C[C@@H]2CC[C@@H](O)[C@H](OC)C2)CC(=O)[C@H](C)/C=C(\C)[C@@H](O)[C@@H](OC)C(=O)[C@H](C)C[C@H](C)/C=C/C=C/C=C/1C
Activity (COS-7 [13]): Active
Activity (COS-7 [14]): Active

C[C@H]1O[C@@H](n2cnc3c(N)ncnc32)C[C@@H]1O
Activity (PC-12 [15]): Active
Activity (Danio rerio [16]): Active
Activity (PC-12 [17]): Active
Activity (SK-N-SH [18]): Active
Activity (PC-12 [19]): Active
Activity (Danio rerio [20]): Active
Activity (COS-7 [21]): Active

COC(=O)C1=C(C)NC(C)=C([N+](=O)[O-])C1c1ccccc1C(F)(F)F (racemic)
Activity (Mus musculus): inactive
Activity (Danio rerio [3]): inactive
inhibition (SK-N-SH [22]): Dose-dependent effect
Activity (SK-N-MC [6]): Active
Activity (Danio rerio [23]): Active
Activity (COS-7 [24]): Active
Activity (SK-N-SH (Homo sapiens) [9]): inactive
Activity (SK-N-MC [25]): Toxic

CCCC[C@@H](C=O)NC(=O)[C@H](CC(C)C)NC(=O)OCc1ccccc1
Activity (COS-7 [26]): Active
Activity (PC-12 [27]): Active
Activity (PC-12 [28]): Active
Activity (COS-7 [29]): Active
Activity (COS-7 [30]): Active
Activity (PC-12 [31]): Active
Activity (HeLa): Active
Activity (PC-12 [32]): Active
Activity (COS-7 [33]): Active
